The record followed here is ChEMBL document CHEMBL2034955, “Thieno[3,2-b]thiophene-2-carboxylic acid derivatives as GPR35 agonists” (Bioorg Med Chem Lett, 2012).

Assay [1] concerns the target T1, G-protein coupled receptor 35 (Homo sapiens, UniProt Q9HC97). The experiment in a line: Agonist activity at GPR35 in human HT-29 cells by dynamic mass redistribution assay. Format: functional, cell-based.
Assay [2] addresses T1, G-protein coupled receptor 35. The experiment in a line: Agonist activity at GPR35 in human U20S cells expressing beta-lactamase and Gal4-VP16 transcription factor assessed as beta arrestin translocation after 5 hrs by Tango assay. It counts as functional, cell-based, U2OS. The essentials: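 Tango GPR35-bla U2OS cells seeded at 10,000/well and cultured overnight in DMEM with 10% dialyzed FBS. Ligand stimulation 5 h at 37 °C/5% CO2, then LiveBLAzer FRET B/G substrate loading for 2 h. EC50 from monophasic sigmoidal fit. Two independent runs, each in duplicate (n = 4).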

Assay [3] shares this target. The experiment in a line: Agonist activity at GPR35 in human HT-29 cells by dynamic mass redistribution assay relative to zaprinast. Format: functional, cell-based.
Assay [4] shares this target. The experiment in a line: Agonist activity at GPR35 in human U2OS cells expressing beta-lactamase and Gal4-VP16 transcription factor assessed as beta arrestin translocation after 5 hrs by Tango assay relative to zaprinast. It counts as functional, cell-based. A digest of the protocol:
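Tango GPR35-bla U2OS cells seeded at 10,000/well and cultured overnight in DMEM with 10% dialyzed FBS. Ligand stimulation 5 h at 37 °C/5% CO2, then LiveBLAzer FRET B/G substrate loading for 2 h. […] EC50 from monophasic sigmoidal fit. Two independent runs, each in duplicate (n = 4).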

For assay [5] the target is unchanged. The experiment in a line: Agonist activity at GPR35 in human HT-29 cells at 125 nM by dynamic mass redistribution assay in presence of CID 2745687. Format: functional, cell-based. A digest of the protocol:
(§1)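 Native HT-29 cells seeded at 32,000/well and cultured overnight to confluence in McCoy's 5a with 10% FBS at 37 °C/5% CO2, washed twice and held in 1x HBSS for 1 h. CID 2745687 was pre-incubated 10 min at varying doses, then agonist added at a fixed dose. DMR amplitude read 10 min poststimulation, background corrected. Two independent runs, each in duplicate (n = 4).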

The target is the same in assay [6]. The experiment in a line: Agonist activity at GPR35 in human U20S cells expressing beta-lactamase and Gal4-VP16 transcription factor assessed as beta arrestin translocation at 10 uM after 5 hrs by Tango assay in the presence of ML-145. It counts as functional, cell-based. Conditions: U2OS. The essentials:
(§2)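 Tango antagonist format in GPR35-bla U2OS cells. Agonist at a fixed dose was combined with varying ML-145 doses, followed by 5 h stimulation at 37 °C and 2 h FRET B/G substrate loading. Coumarin/fluorescein ratio read out, with IC50 derived. Two independent runs, each in duplicate (n = 4).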

For assay [7] the target is unchanged. The experiment in a line: Agonist activity at GPR35 in human HT-29 cells at 2 uM by dynamic mass redistribution assay in presence of CID 2745687. Format: functional, cell-based. The essentials: as §1
The target is the same in assay [8]. The experiment in a line: Agonist activity at GPR35 in human HT-29 cells at 250 nM by dynamic mass redistribution assay in presence of CID 2745687. Format: functional, cell-based. A digest of the protocol:
as §1

Assay [9] shares this target. The experiment in a line: Agonist activity at GPR35 in human U20S cells expressing beta-lactamase and Gal4-VP16 transcription factor assessed as beta arrestin translocation at 20 uM after 5 hrs by Tango assay in the presence of ML-145. It counts as functional, cell-based. Conditions: U2OS. A digest of the protocol:
as §2

The target is the same in assay [10]. The experiment in a line: Agonist activity at GPR35 in human U20S cells expressing beta-lactamase and Gal4-VP16 transcription factor assessed as beta arrestin translocation at 100 uM after 5 hrs by Tango assay in the presence of ML-145. Format: functional, cell-based. Conditions: U2OS. The essentials:
as §2

Assay [11] shares this target. The experiment in a line: Agonist activity at GPR35 in human HT-29 cells assessed as receptor internalization at 12.5 uM after 1 hr by confocal microscopy. Format: functional, cell-based. A digest of the protocol: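 HT-29 cells treated 1 h with agonist in assay vehicle containing 0.1% DMSO (vehicle control), then permeabilized and immunostained with anti-GPR35 plus fluorescent secondary antibody. Internalization judged from confocal fluorescence images.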

The target is the same in assay [12]. The experiment in a line: Agonist activity at GPR35 in human U20S cells expressing beta-lactamase and Gal4-VP16 transcription factor assessed as beta arrestin translocation at 64 uM after 5 hrs by Tango assay in the presence of ML-145. Conditions: U2OS. Format: functional, cell-based. The essentials:
as §2

Each structure is given as a SMILES string. Calls of active or inactive are those of the source. The calls are words filed in the database; no cut-off is given here.

T1 sequence (Q9HC97 whole entry, the tested form may be a part): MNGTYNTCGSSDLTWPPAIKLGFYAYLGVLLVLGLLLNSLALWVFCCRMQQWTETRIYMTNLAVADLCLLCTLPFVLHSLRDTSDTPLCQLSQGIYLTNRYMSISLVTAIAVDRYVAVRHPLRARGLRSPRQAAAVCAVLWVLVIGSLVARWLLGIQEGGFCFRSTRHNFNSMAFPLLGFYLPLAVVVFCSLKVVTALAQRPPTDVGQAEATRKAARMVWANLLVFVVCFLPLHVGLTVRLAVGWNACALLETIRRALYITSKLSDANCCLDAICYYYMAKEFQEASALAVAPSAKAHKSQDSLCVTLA

Regarding `O=C(O)c1sc2c(Br)c(Br)sc2c1C(F)(F)F`, the EC50 in assay [1] (read-out: EC50) came out at 0.51 µM; in [2] (read-out: EC50) it was 31.1 µM. Further, the Efficacy is 230 pm in assay [3] and 52% in assay [4].

In the case of `O=C(O)c1sc2c(Br)csc2c1C1CC1`, the EC50 in assay [1] (read-out: EC50) is 2.63 µM; in [2] (read-out: EC50), 504 µM. For the same compound, the figures for the Efficacy in [3] and in assay [4] were 246 pm and 46%, respectively.

For the compound `Cc1c(C(=O)O)sc2c(C3CC3)csc12`, the values for the EC50 in assay [1] (read-out: EC50) and in [2] (read-out: EC50) were 0.95 µM and 52.4 µM, respectively. In addition, the values for the Efficacy in [3] and in assay [4] were 262 pm and 101%, respectively.

As for `O=C(O)c1sc2c(Br)c(Br)sc2c1O`, the Activity result in assay [1] was “Dose-dependent effect”. Moreover, the EC50 was 0.016 µM in [1] (read-out: EC50) and 2.46 µM in assay [2] (read-out: EC50). The result in [5] and in assay [6] was inactive. Moreover, the Efficacy in [3] was 228 pm; in [4] it was 96%.

Consider `O=C(O)c1cc(=O)c2ccccc2[nH]1` [TRANSTORINE], for which the EC50 in assay [1] (ht-29, read-out: EC50) was 152 µM; in assay [2] (read-out: EC50) it was greater than 500 µM. Also, the Efficacy in assay [3] is 202 pm; in assay [4], greater than 60%.

`Cc1c(C(=O)O)sc2c(Br)c(Br)sc12`: the Activity result in assay [1] is “Dose-dependent effect”. In addition, the EC50 in assay [1] (read-out: EC50) was found to be 0.7 µM; in assay [2] (read-out: EC50), 36.5 µM. Besides, the result in assay [7] was inactive. Also, the Efficacy in assay [3] turned out to be 232 pm; in assay [4], 52%.

For `Cc1c(C(=O)O)sc2c(-c3cn[nH]c3)csc12`, the values for the EC50 in [1] (read-out: EC50) and in assay [2] (read-out: EC50) were 0.37 µM and 52.5 µM, respectively. In addition, the Efficacy in assay [3] worked out at 180 pm; in [4], 102%.

Turning to `Cc1c(C(=O)O)sc2c(Br)csc12`, in assay [1], the Activity entry was “Dose-dependent effect”. The EC50 stood at 0.061 µM in assay [1] (read-out: EC50) and 8.3 µM in assay [2] (read-out: EC50). Besides, the outcome in assay [8] and in assay [9] was inactive. Further, the Efficacy is 290 pm in assay [3] and 113% in assay [4].

With `Cc1c(C(=O)O)n(C)c2c(Br)csc12`, the EC50 is 5.3 µM in assay [1] (read-out: EC50) and 87.5 µM in [2] (read-out: EC50). In addition, the Efficacy in [3] came to 290 pm; in [4], 77%.

`O=C(O)c1sc2c(Br)csc2c1Cl`: the EC50 in [1] (read-out: EC50) came out at 1.03 µM; in [2] (read-out: EC50) it was 39.2 µM. For the same compound, the Efficacy was 262 pm in [3] and 68% in assay [4].

For `Cc1c(C(=O)O)sc2c(-c3ccsc3)csc12`, the results for the EC50 in assay [1] (read-out: EC50) and in assay [2] (read-out: EC50) were 0.26 µM and 17.6 µM, respectively. In [10], the result was inactive. Moreover, the results for the Efficacy in assay [3] and in [4] were 232 pm and 107%, respectively.

For the compound `CCOC(=O)c1sc2c(Br)c(Br)sc2c1C(F)(F)F`, the EC50 result in assay [1] (ht-29) and in assay [2] (u2os) was “Not Active” throughout.

For the compound `Cc1c(C(=O)O)[nH]c2c(Br)csc12`, the EC50 in assay [1] (read-out: EC50) turned out to be 11.8 µM; in assay [2] (read-out: EC50) it was 113 µM. Further, the Efficacy in assay [3] stood at 222 pm; in assay [4] it was 24%.

As to `Cc1c(C(=O)O)[nH]c2c(C3CC3)csc12`, the EC50 in assay [1] (read-out: EC50) came out at 8.37 µM; in assay [2] (read-out: EC50) it was 119 µM. The figures for the Efficacy in [3] and in assay [4] were 228 pm and 35%, respectively.

Take `Cc1sc2c(C)c(C(=O)O)sc2c1Br`: the EC50 in assay [1] (read-out: EC50) is 1.29 µM; in assay [2] (read-out: EC50), 22.2 µM. The Efficacy worked out at 268 pm in assay [3] and 52% in assay [4].

Take `Cc1c(C(=O)O)sc2c(-c3cccnc3)csc12`: the concentration for a half-maximal effect (EC50) worked out at 0.24 µM in [1] (read-out: EC50) and 11.8 µM in [2] (read-out: EC50). Further, the Efficacy came out at 223 pm in [3] and 118% in assay [4]. Further, in assay [11], the result was Active.

Turning to `C#Cc1csc2c(C)c(C(=O)O)sc12`, the EC50 came out at 1.48 µM in [1] (read-out: EC50) and 54.8 µM in [2] (read-out: EC50). Besides, the Efficacy in assay [3] stood at 257 pm; in assay [4], 102%.

On to `Cc1c(C(=O)O)[nH]c2c(-c3cccnc3)csc12`, for which the results for the EC50 in assay [1] (read-out: EC50) and in assay [2] (read-out: EC50) were 0.63 µM and 26.9 µM, respectively. Also, the result in [12] was inactive. Besides, the Efficacy in assay [3] turned out to be 210 pm; in [4], 120%.

For `O=C(O)c1sc2ccsc2c1O`, the EC50 is 9.78 µM in [1] (read-out: EC50) and 340 µM in [2] (read-out: EC50). Besides, the Efficacy in assay [3] was 159 pm; in assay [4], 64%.
